{"data": "Experimental data collected from several papers", "target": "Serine/threonine-protein kinase 33 (STK33, Homo sapiens, UniProt Q9BYT3)", "note": "Compare with care: the assays were run in different laboratories."}
{"Structure (SMILES)": "Cn1cncc1[C@](O)(COc1ccc(C#N)cc1-c1ccc(OC(F)(F)F)cc1)c1ccc(C#N)cc1", "test": "cell-free assay, competition with immobilised ligand", "setting": "1 µM", "measurement": "remaining binding", "result": "74%"}
{"Structure (SMILES)": "CC(C)(C)c1nc2c(s1)c1nc(N)ncc1c1ccc(NS(=O)(=O)c3c(F)cccc3F)c(F)c12", "test": "enzyme activity, inhibitor, radiometric", "setting": "1 µM", "measurement": "remaining activity", "result": "82%"}
{"Structure (SMILES)": "Cc1nn(C)cc1-c1nc2c(N3CCN(Cc4ccc(Cl)cc4)CC3)c(Cl)cnc2[nH]1", "test": "binding, competition with immobilised ligand", "setting": "1 µM", "measurement": "remaining binding", "result": "100%"}
{"Structure (SMILES)": "Nc1ncc(-c2nc(N3CCOCC3)nc(N3CCOCC3)n2)c(C(F)F)n1", "test": "binding, competition with immobilised ligand", "setting": "10 µM", "measurement": "remaining binding", "result": "94%"}
{"Structure (SMILES)": "CCOC(=O)c1c(C)[nH]c(/C=C2\\C(=O)Nc3ccccc32)c1C", "test": "enzyme activity, inhibitor, radiometric", "setting": "0.5 µM", "measurement": "remaining activity", "result": "83.7%"}
{"Structure (SMILES)": "N#CC1(c2ccccn2)CCN(Cc2cc(C(=O)O)c(=O)n3ccccc23)CC1", "test": "cell-free assay, competition with immobilised ligand", "setting": "1 µM", "measurement": "remaining binding", "result": "56%"}
{"Structure (SMILES)": "CC(C)(C)c1nc(-c2cccc(NS(=O)(=O)c3c(F)cccc3F)c2F)c(-c2ccnc(N)n2)s1", "test": "enzyme activity, inhibitor, radiometric", "setting": "1 µM", "measurement": "remaining activity", "result": "76%"}
{"Structure (SMILES)": "Cn1cc(-c2cccc(N3CCc4c(sc5c4CC(C)(C)C5)C3=O)c2CO)cc(Nc2ccncn2)c1=O", "test": "enzyme activity, inhibitor", "setting": "1 µM", "measurement": "inhibition", "result": "2%"}
{"Structure (SMILES)": "COc1cc(Nc2ncc(F)c(Nc3ccc4c(n3)NC(=O)C(C)(C)O4)n2)cc(OC)c1OC", "test": "binding", "setting": "10 µM", "measurement": "inhibition", "result": "85%"}
{"Structure (SMILES)": "Nc1ccc2ncnc(NCCc3ccc(Oc4ccccc4)cc3)c2c1", "test": "enzyme activity, inhibitor, radiometric", "setting": "0.5 µM", "measurement": "remaining activity", "result": "101%"}
{"Structure (SMILES)": "Cn1cc(-c2cc(F)cc(N3CCn4c(cc5c4CCCC5)C3=O)c2CO)cc(Nc2ccc(N3CCN(C4COC4)CC3)cn2)c1=O", "test": "enzyme activity, inhibitor", "setting": "0.1 µM", "measurement": "inhibition", "result": "-5%"}
{"Structure (SMILES)": "COc1ncccc1-c1cnn2ccc(N3CCN(C(=O)OC(C)C)CC3)nc12", "test": "binding, competition with immobilised ligand", "setting": "1 µM", "measurement": "remaining binding", "result": "100%"}
